Data from ChEMBL document CHEMBL1152560, “Substituted 2-arylbenzothiazoles as kinase inhibitors: hit-to-lead optimization” (Bioorg Med Chem, 2009).
pEC50, pIC50: −log10 of the molar value.

What was measured:
[1] = molecular target: Death-associated protein kinase 3 (Homo sapiens) (UniProt O43293); assay: Residual activity of DAPK3 at 1 uM by microplate scintillation counting
[2] = molecular target: Tyrosine-protein kinase Fgr (Homo sapiens) (UniProt P09769); assay: Residual activity of FGR at 1 uM by microplate scintillation counting
[3] = molecular target: T1, Protein kinase C iota type (Homo sapiens) (UniProt P41743); assay: Residual activity of PKCiota at 1 uM by microplate scintillation counting
T1 sequence (whole entry): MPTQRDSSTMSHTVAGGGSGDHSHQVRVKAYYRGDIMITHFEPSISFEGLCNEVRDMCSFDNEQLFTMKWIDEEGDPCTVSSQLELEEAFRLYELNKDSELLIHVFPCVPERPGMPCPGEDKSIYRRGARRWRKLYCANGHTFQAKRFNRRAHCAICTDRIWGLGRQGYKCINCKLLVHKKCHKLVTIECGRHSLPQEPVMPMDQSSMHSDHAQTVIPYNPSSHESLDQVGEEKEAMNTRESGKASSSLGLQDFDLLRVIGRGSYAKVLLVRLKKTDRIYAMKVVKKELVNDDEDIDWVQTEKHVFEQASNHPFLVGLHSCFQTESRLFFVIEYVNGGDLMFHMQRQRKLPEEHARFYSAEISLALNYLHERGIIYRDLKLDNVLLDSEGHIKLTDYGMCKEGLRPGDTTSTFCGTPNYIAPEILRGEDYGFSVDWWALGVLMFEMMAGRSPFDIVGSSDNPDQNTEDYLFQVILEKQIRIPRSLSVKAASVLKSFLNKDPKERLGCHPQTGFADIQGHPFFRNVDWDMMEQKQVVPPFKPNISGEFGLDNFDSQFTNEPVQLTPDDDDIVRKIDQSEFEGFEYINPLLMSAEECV

[4] = molecular target: Tyrosine-protein kinase Fyn (Homo sapiens) (UniProt P06241); assay: Residual activity of FYN at 0.1 uM by microplate scintillation counting
Chain of Tyrosine-protein kinase Fyn (Homo sapiens) (P06241 2-537 limits assumed): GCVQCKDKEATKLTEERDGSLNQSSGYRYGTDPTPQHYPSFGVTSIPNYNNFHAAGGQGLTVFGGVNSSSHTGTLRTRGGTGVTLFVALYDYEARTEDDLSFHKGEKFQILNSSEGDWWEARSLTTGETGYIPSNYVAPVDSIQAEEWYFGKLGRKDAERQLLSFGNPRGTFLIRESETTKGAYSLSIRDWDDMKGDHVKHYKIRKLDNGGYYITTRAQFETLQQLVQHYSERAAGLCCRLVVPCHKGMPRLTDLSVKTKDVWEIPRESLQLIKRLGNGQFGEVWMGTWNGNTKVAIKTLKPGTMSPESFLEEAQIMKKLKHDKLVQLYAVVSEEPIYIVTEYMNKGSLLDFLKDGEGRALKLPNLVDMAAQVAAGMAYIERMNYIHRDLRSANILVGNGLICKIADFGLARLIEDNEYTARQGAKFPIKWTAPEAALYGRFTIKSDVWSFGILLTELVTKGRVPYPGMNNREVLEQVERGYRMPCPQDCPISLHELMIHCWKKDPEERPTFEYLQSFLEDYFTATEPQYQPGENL

[5] = molecular target: G protein-coupled receptor kinase 5 (Homo sapiens) (UniProt P34947); assay: Residual activity of GRK5 at 0.1 uM by microplate scintillation counting
[6] = molecular target: Glycogen synthase kinase-3 alpha (Homo sapiens) (UniProt P49840); assay: Residual activity of GSK3alpha at 0.1 uM by microplate scintillation counting
[7] = molecular target: Mitogen-activated protein kinase 14 (Homo sapiens) (UniProt Q16539); assay: Residual activity of p38alpha at 1 uM by microplate scintillation counting
[8] = molecular target: NT-3 growth factor receptor (Homo sapiens) (UniProt Q16288); assay: Residual activity of TRK-C at 1 uM by microplate scintillation counting
[9] = molecular target: Wee1-like protein kinase (Homo sapiens) (UniProt P30291); assay: Residual activity of WEE1 at 1 uM by microplate scintillation counting
[10] = molecular target: RAC-beta serine/threonine-protein kinase (Homo sapiens) (UniProt P31751); assay: Residual activity of AKT2 at 10 uM by microplate scintillation counting
Chain of RAC-beta serine/threonine-protein kinase (Homo sapiens) (P31751 whole entry): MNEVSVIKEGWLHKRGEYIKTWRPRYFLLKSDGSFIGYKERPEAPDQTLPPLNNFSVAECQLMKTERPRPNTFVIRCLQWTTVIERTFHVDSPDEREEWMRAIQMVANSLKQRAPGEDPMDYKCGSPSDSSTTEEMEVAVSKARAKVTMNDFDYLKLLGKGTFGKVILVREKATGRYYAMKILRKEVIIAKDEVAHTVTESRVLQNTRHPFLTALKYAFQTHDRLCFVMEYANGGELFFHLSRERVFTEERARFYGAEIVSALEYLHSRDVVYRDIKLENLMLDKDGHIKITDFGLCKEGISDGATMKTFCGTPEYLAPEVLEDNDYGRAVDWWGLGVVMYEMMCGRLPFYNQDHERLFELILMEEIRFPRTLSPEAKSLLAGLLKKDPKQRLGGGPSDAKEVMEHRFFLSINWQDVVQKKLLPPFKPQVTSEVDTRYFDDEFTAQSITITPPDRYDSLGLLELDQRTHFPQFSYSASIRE

[11] = molecular target: Tyrosine-protein kinase HCK (Homo sapiens) (UniProt P08631); assay: Residual activity of HCK at 10 uM by microplate scintillation counting
[12] = molecular target: RAC-alpha serine/threonine-protein kinase (Homo sapiens) (UniProt P31749); assay: Residual activity of AKT1 at 1 uM by microplate scintillation counting
[13] = molecular target: CDK3/cyclin E (Homo sapiens) (UniProt P24864+O96020+Q00526); assay: Residual activity of CDK3/Cyclin E at 10 uM by microplate scintillation counting; assay type: protein-complex assay
Chain of CDK3/cyclin E (Homo sapiens) (O96020 whole entry, looked up, the tested form may be a part): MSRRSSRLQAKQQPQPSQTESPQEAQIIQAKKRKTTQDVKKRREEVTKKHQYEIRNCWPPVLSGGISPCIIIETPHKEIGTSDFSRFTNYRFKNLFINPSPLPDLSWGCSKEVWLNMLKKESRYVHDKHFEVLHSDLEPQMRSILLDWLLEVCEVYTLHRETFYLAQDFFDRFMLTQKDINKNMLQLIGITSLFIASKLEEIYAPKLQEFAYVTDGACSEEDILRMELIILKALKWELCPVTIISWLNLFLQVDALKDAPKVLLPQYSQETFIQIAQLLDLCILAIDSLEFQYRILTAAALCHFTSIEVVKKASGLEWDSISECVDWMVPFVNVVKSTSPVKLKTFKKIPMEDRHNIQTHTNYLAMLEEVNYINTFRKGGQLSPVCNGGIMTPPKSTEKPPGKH
Chain of CDK3/cyclin E (Homo sapiens) (P24864 whole entry, looked up, the tested form may be a part): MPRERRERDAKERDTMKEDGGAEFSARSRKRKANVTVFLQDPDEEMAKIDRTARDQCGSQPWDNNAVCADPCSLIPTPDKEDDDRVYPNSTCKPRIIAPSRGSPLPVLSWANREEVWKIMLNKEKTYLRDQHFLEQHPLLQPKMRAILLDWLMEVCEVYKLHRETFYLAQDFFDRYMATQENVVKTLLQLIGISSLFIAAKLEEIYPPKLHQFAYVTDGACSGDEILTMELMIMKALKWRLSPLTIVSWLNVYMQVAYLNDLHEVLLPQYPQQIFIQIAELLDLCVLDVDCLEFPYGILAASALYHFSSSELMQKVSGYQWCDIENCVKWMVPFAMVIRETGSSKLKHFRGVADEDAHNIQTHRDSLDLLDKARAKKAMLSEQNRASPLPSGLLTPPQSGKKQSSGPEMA
Chain of CDK3/cyclin E (Homo sapiens) (Q00526 whole entry, looked up, the tested form may be a part): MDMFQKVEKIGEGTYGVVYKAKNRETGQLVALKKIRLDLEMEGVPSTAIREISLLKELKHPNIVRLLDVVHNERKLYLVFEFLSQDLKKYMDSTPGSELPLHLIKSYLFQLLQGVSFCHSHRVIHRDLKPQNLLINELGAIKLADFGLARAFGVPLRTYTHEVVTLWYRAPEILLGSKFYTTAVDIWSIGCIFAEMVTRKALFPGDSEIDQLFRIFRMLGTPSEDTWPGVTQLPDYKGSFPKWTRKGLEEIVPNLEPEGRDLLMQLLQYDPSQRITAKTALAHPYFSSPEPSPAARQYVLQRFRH

[14] = molecular target: PAS domain-containing serine/threonine-protein kinase (Homo sapiens) (UniProt Q96RG2); assay: Residual activity of PASK at 10 uM by microplate scintillation counting
Chain of PAS domain-containing serine/threonine-protein kinase (Homo sapiens) (Q96RG2 whole entry, the tested form may be a part): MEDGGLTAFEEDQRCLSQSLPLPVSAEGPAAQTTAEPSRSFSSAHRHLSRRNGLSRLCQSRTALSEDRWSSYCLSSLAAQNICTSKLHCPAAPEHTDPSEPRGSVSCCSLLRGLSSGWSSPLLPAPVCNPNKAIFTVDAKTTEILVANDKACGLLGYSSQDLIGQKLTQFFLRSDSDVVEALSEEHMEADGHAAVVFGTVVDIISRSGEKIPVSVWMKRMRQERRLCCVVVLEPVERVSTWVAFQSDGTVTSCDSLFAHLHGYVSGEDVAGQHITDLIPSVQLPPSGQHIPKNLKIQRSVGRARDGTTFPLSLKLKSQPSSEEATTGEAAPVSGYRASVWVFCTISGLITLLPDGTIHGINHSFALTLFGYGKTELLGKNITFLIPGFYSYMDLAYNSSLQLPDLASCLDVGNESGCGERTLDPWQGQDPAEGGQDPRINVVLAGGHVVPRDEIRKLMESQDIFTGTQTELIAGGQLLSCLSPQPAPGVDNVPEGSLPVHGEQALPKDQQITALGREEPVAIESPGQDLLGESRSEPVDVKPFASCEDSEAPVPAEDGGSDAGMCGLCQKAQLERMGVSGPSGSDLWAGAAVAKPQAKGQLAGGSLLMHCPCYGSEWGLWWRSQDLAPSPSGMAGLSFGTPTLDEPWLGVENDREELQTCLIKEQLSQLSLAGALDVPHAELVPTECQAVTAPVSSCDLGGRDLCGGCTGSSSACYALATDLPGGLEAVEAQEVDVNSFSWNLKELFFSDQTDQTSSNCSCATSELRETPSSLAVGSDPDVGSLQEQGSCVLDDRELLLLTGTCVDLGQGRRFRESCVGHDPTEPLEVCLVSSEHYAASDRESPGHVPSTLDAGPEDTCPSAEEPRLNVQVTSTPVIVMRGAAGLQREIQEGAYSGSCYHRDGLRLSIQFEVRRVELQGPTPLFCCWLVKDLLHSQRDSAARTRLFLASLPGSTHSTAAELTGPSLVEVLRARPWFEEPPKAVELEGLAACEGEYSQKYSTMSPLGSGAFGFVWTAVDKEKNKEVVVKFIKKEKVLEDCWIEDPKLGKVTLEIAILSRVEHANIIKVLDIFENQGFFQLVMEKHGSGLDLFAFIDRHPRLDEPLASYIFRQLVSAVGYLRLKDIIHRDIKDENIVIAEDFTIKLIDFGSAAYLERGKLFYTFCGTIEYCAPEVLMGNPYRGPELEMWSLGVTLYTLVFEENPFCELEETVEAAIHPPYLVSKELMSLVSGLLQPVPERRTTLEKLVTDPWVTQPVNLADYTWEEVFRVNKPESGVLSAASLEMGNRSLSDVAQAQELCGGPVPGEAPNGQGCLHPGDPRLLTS

[15] = molecular target: ALK tyrosine kinase receptor (Homo sapiens) (UniProt Q9UM73); assay: Residual activity of ALK at 0.1 uM by microplate scintillation counting
Chain of ALK tyrosine kinase receptor (Homo sapiens) (Q9UM73 19-1620 limits assumed): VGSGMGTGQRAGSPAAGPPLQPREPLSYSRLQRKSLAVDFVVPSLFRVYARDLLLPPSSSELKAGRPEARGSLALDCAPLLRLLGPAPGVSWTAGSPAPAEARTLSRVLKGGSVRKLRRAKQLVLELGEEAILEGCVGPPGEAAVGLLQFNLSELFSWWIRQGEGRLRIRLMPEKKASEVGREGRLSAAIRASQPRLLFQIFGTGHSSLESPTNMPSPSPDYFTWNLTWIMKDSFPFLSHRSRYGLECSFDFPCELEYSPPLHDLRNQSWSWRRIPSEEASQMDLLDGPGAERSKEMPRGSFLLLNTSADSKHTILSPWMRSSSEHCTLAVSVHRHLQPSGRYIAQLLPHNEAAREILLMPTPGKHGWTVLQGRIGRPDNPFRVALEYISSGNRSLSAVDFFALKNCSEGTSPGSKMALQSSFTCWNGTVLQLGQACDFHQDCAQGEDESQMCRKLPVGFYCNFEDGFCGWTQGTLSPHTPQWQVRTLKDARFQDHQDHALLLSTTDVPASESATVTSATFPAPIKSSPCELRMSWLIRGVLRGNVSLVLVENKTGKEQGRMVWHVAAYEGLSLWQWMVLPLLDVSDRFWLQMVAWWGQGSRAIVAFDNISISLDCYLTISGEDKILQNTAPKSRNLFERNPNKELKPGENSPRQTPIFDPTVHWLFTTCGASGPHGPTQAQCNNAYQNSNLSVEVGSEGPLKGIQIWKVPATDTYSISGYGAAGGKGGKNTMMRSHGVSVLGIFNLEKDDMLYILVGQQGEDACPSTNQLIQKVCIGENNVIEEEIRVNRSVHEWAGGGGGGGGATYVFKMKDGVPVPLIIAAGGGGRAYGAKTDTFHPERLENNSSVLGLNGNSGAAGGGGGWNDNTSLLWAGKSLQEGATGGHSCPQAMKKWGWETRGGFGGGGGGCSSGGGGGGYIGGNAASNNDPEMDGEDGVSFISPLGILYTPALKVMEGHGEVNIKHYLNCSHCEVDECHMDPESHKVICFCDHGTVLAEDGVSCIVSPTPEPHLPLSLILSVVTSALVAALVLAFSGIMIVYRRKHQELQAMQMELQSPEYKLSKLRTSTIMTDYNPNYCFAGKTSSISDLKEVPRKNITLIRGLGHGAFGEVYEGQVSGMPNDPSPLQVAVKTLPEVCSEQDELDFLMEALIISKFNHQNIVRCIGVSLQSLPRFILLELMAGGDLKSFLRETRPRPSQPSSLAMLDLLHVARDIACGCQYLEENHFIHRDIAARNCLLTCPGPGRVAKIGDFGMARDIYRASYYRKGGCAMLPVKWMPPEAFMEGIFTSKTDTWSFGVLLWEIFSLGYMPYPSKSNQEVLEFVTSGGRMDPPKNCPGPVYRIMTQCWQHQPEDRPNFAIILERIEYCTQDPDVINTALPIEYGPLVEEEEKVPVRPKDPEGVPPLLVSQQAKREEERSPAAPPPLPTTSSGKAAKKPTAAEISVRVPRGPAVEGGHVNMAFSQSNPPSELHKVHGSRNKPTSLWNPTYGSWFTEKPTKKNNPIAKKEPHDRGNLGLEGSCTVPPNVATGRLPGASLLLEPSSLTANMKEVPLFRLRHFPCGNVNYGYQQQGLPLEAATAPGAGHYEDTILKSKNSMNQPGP

[16] = molecular target: Cyclin-dependent kinase 2/cyclin E1 (Homo sapiens) (UniProt P24864+P24941); assay: Residual activity of CDK2/Cyclin E at 0.1uM by microplate scintillation counting; assay type: protein-complex assay
[17] = molecular target: Serine/threonine-protein kinase Nek7 (Homo sapiens) (UniProt Q8TDX7); assay: Residual activity of NEK7 at 0.1 uM by microplate scintillation counting
[18] = molecular target: Ribosomal protein S6 kinase alpha-6 (Homo sapiens) (UniProt Q9UK32); assay: Residual activity of RPS6KA6 at 10 uM by microplate scintillation counting
[19] = molecular target: T2, Serine/threonine-protein kinase 17A (Homo sapiens) (UniProt Q9UEE5); assay: Residual activity of STK17A at 10 uM by microplate scintillation counting
T2 sequence (whole entry): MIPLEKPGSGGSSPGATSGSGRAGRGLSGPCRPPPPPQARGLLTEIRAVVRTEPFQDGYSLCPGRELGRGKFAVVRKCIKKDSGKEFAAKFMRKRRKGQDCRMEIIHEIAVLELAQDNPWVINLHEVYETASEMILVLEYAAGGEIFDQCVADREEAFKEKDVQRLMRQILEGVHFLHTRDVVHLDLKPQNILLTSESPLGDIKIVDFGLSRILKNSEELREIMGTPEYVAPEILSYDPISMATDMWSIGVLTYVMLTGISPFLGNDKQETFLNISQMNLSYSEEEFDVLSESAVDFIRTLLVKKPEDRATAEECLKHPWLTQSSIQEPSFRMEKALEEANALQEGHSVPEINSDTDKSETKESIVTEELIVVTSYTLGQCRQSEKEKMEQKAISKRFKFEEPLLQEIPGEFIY

Aurora kinase A = molecular target: T3, Aurora kinase A (Homo sapiens, UniProt O14965); assay: Inhibition of Aurora-A by microplate scintillation counting
T3 sequence (O14965 whole entry): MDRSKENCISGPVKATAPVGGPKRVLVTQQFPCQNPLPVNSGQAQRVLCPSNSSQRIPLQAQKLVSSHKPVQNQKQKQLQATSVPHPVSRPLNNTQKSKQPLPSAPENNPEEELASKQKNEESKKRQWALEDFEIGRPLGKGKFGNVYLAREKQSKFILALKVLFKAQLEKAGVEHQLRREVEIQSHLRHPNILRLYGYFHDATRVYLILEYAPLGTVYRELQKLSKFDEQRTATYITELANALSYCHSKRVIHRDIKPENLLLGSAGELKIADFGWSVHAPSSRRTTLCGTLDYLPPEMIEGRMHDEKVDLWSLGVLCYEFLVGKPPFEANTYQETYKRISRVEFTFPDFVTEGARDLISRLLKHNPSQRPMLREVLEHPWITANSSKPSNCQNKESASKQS
Summary of the method: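 Substrates: tetra(LRRWSLG) for Aurora A/B; poly(Ala,Glu,Lys,Tyr)6:2:5:1 for PDGFRβ; poly(Glu,Tyr)4:1 for TIE2 and VEGFR2. Stopped with 2% H3PO4.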

Angiopoietin-1 receptor = Angiopoietin-1 receptor (Homo sapiens, UniProt Q02763); assay: Inhibition of TIE2 in human HCT116 cells by cellular phosphorylation assay; assay type: cell-based, HCT-116
Summary of the method: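 TIE2 autophosphorylation in cells expressing the receptor. Compound was applied, cells were stimulated, then lysed with phosphoprotein levels preserved. Phosphorylation was quantified by sandwich ELISA with a receptor-specific capture antibody and anti-phosphotyrosine antibody, relative to the stimulated high control.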

| residual activity [2] | residual activity [3] | residual activity [4] | residual activity [5] | residual activity [6] | residual activity [7] | residual activity [8] | residual activity [9] | residual activity [10] | residual activity [11] | residual activity [12] | residual activity [13] | residual activity [14] | residual activity [15] | residual activity [16] | residual activity [17] | residual activity [18] | residual activity [19] | pIC50 (Aurora kinase A) | SMILES | residual activity [1] | other results |
| --- | --- | --- | --- | --- | --- | --- | --- | --- | --- | --- | --- | --- | --- | --- | --- | --- | --- | --- | --- | --- | --- |
| 94% | 103% | 105% | 86% | 95% | 143% | 124% | 84% | 119% | 187% | 97% | 113% | 83% | 102% | 93% | 95% | 50% | 6% | 6.77 | COc1cc2c(Oc3ccc(-c4nc5ccccc5s4)cc3)ncnc2cc1OCCCN1CCCC1 | 86% | pEC50 (Angiopoietin-1 receptor): 6.85 |
| 91% | 102% | 98% | 86% | 104% | 148% | 104% | 101% | 167% | 78% | 100% | 119% | 79% | 114% | 92% | 97% | 32% | 1% | 6.66 | COc1cc2c(Oc3ccc(-c4nc5ccccc5s4)cc3F)ncnc2cc1OCCCN1CCN(C)CC1 | 81% | pEC50 (Angiopoietin-1 receptor): 6.52 |
| 101% | 116% | 101% | 87% | 103% | 145% | 104% | 99% | 175% | 155% | 109% | 130% | 96% | 106% | 86% | 83% | 35% | 19% | 7.09 | COc1cc2c(Oc3ccc(-c4nc5ccccc5s4)cc3)ncnc2cc1OCCCN1CCN(C)CC1 | 84% | pEC50 (Angiopoietin-1 receptor): 6.27 |
